Reference: ChEMBL document CHEMBL1955829, “Synthesis and biological evaluation of 4β-sulphonamido and 4β-[(4'-sulphonamido)benzamide]podophyllotoxins as DNA topoisomerase-IIα and apoptosis inducing agents” (2012)
Active and inactive are the calls of the source. No cut-off for these calls is given here.

Experiments:
COLO 205 [1] = experiment: Growth inhibition of human COLO205 cells after 48 hrs by sulforhodamine B assay; assay type: functional; settings: COLO 205, 48 h
Outline: (§1)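 Cells grown in DMEM with 10% FBS and 2 mM L-glutamine, plated at densities set by doubling time, and held 24 h before dosing. Exposure was 48 h to 0.1, 1, 10 and 100 µM in triplicate wells. Cells fixed with cold TCA (final 10%) 60 min at 4 °C and stained with 0.4% SRB 20 min. Bound dye eluted in 10 mM Tris base and read at 540 nm (690 nm reference). GI50 is the concentration giving 50% reduction in net protein gain versus control; values are the mean of three determinations.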

HOP-62 = experiment: Growth inhibition of human HOP62 cells after 48 hrs by sulforhodamine B assay; assay type: functional; settings: HOP-62, 48 h; outline: as §1
ZR-75-1 = experiment: Growth inhibition of human ZR-75-1 cells after 48 hrs by sulforhodamine B assay; assay type: functional; settings: ZR-75-1, 48 h; outline: as §1
[2] = Growth inhibition of human DWD cells after 48 hrs by sulforhodamine B assay; assay type: functional; outline: as §1
MCF7 = experiment: Growth inhibition of human MCF7 cells after 48 hrs by sulforhodamine B assay; assay type: functional; settings: MCF7, 48 h; outline: as §1
A2780 = experiment: Growth inhibition of human A2780 cells after 48 hrs by sulforhodamine B assay; assay type: functional; settings: A2780, 48 h; outline: as §1
A549 = experiment: Growth inhibition of human A549 cells after 48 hrs by sulforhodamine B assay; assay type: functional; settings: A549, 48 h; outline: as §1
KB = experiment: Growth inhibition of human KB cells after 48 hrs by sulforhodamine B assay; assay type: functional; outline: as §1
COLO 205 [3] = experiment: Up-regulation of topoisomerase 2alpha in human COLO205 cells at 4 uM after 24 hrs by Western blotting analysis in presence of HDAC inhibitor, trichostatin A; assay type: functional, cell-based
Outline: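 Colo-205 cells exposed 24 h to test agent plus TSA, each at 4 µM. Western blot of lysates probed for topo-IIα, with β-actin as loading control.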

COLO 205 [4] = experiment: Induction of apoptosis in human COLO205 cells assessed as down regulation of Bcl-2 at 4 uM after 24 hrs by ELISA; assay type: functional, cell-based
Outline: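 Colo-205 cells treated 24 h at 4 µM, with etoposide and camptothecin as controls. Lysates added to Bcl2-antibody-coated wells, followed by a biotin-conjugated anti-human Bcl2 monoclonal antibody, in a Bcl2 ELISA.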

COLO 205 [5] = experiment: Cell cycle arrest in human COLO205 cells assessed as accumulation at G1 phase at 4 uM after 24 hrs by FACS analysis (reference value: 60.89%); assay type: functional
Outline: (§2)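 Colo-205 cells seeded at […] per 60 mm dish and treated 24 h at 4 µM; TSA arm used TSA at 4 µM for 12 h. Cells trypsinised, fixed in ice-cold 70% ethanol 30 min at 4 °C, RNase 1 mg/mL 30 min at 37 °C, then propidium iodide/citrate/Triton stain. DNA content of 20,000 events read by flow cytometry; phase percentages from histograms.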

COLO 205 [6] = experiment: Cytotoxicity against human COLO205 cells at 4 uM after 24 hrs by MTT assay; assay type: functional, cell-based
Outline: (§3)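 Colo-205 cells plated at 10,000 per well, left overnight, then exposed 24 h at 2, 4 or 8 µM. MTT added for 2 h at 37 °C, formazan dissolved in extraction buffer, and optical density read at 570 nm against untreated cells.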

COLO 205 [7] = experiment: Cytotoxicity against human COLO205 cells at 2 uM after 24 hrs by MTT assay; assay type: functional, cell-based; outline: as §3
COLO 205 [8] = experiment: Cell cycle arrest in human COLO205 cells assessed as accumulation at G0 phase at 4 uM after 24 hrs by FACS analysis (reference value: 4.29%); assay type: functional; outline: as §2
COLO 205 [9] = experiment: Cell cycle arrest in human COLO205 cells assessed as accumulation at S phase at 4 uM after 24 hrs by FACS analysis (reference value: 8.91%); assay type: functional; outline: as §2
COLO 205 [10] = experiment: Cell cycle arrest in human COLO205 cells assessed as accumulation at G2/M phase at 4 uM after 24 hrs by FACS analysis (reference value: 25.92%); assay type: functional; outline: as §2
COLO 205 [11] = experiment: Cytotoxicity against human COLO205 cells at 8 uM after 24 hrs by MTT assay; assay type: functional, cell-based; outline: as §3

Row | SMILES | GI50 (COLO 205 [1]) | GI50 (HOP-62) | GI50 (ZR-75-1) | GI50 [2] | GI50 (MCF7) | GI50 (A2780) | GI50 (A549) | GI50 (KB) | Activity (COLO 205 [3]) | Activity (COLO 205 [4]) | Activity (COLO 205 [5]) | Activity (COLO 205 [6]) | Activity (COLO 205 [7]) | Activity (COLO 205 [8]) | Percentage of cells in S phase (COLO 205 [9]) | Percentage of cells in G2/M phase (COLO 205 [10]) | Activity (COLO 205 [11])
1 | COc1ccc(S(=O)(=O)Nc2ccc(C(=O)N[C@@H]3c4cc5c(cc4[C@@H](c4cc(OC)c(OC)c(OC)c4)[C@H]4C(=O)OC[C@@H]43)OCO5)cc2)cc1 | 2510 nM | 2710 nM | 2120 nM | 2020 nM | 160 nM | – | – | – | – | – | – | – | – | – | – | – | –
2 | COc1cc([C@@H]2c3cc4c(cc3[C@@H](NC(=O)c3ccc(NS(=O)(=O)c5ccc(Br)s5)cc3)[C@H]3COC(=O)[C@H]23)OCO4)cc(OC)c1OC | – | 2010 nM | 2900 nM | 2500 nM | 2710 nM | 2110 nM | – | – | – | – | – | – | – | – | – | – | –
3 | COc1cc([C@@H]2c3cc4c(cc3[C@@H](NS(=O)(=O)c3cccc5nsnc35)[C@H]3COC(=O)[C@H]23)OCO4)cc(OC)c1OC | – | 2210 nM | 2510 nM | – | 2210 nM | 2310 nM | 2710 nM | – | – | – | – | – | – | – | – | – | –
4 | COc1cc([C@@H]2c3cc4c(cc3[C@@H](NS(=O)(=O)c3ccc(-c5ccccc5)cc3)[C@H]3COC(=O)[C@H]23)OCO4)cc(OC)c1OC | 2710 nM | 2010 nM | 2300 nM | 2210 nM | 2610 nM | 2110 nM | 2000 nM | – | – | – | – | – | – | – | – | – | –
5 | COc1cc([C@@H]2c3cc4c(cc3[C@@H](NC(=O)c3ccc(NS(=O)(=O)c5ccc(-c6ccccc6)cc5)cc3)[C@H]3COC(=O)[C@H]23)OCO4)cc(OC)c1OC | 2800 nM | – | 2110 nM | 2880 nM | 2300 nM | 2510 nM | – | 2500 nM | – | – | – | – | – | – | – | – | –
6 | COc1cc([C@@H]2c3cc4c(cc3[C@@H](NS(=O)(=O)c3sc(NC(C)=O)nc3C)[C@H]3COC(=O)[C@H]23)OCO4)cc(OC)c1OC | 110 nM | 160 nM | 170 nM | 140 nM | 150 nM | 150 nM | 120 nM | 170 nM | – | – | – | – | – | – | – | – | –
7 | CC[C@@]1(O)C(=O)OCc2c1cc1n(c2=O)Cc2cc3ccccc3nc2-1 | – | – | – | – | – | – | – | – | inactive | Active | – | – | – | – | – | – | –
8 | COc1cc([C@@H]2c3cc4c(cc3[C@@H](NS(=O)(=O)c3cc(Cl)sc3Cl)[C@H]3COC(=O)[C@H]23)OCO4)cc(OC)c1OC | 150 nM | 2000 nM | 2500 nM | 150 nM | 110 nM | 160 nM | 140 nM | 2100 nM | – | – | – | – | – | – | – | – | –
9 | COc1cc([C@@H]2c3cc4c(cc3[C@@H](NC(=O)c3ccc(NS(=O)(=O)c5ccc(Oc6ccccc6)cc5)cc3)[C@H]3COC(=O)[C@H]23)OCO4)cc(OC)c1OC | – | 2000 nM | 2900 nM | 2100 nM | – | – | 2700 nM | 2010 nM | – | – | – | – | – | – | – | – | –
10 | COc1cc([C@@H]2c3cc4c(cc3[C@@H](NS(=O)(=O)c3ccc(Br)s3)[C@H]3COC(=O)[C@H]23)OCO4)cc(OC)c1OC | 40 nM | 40 nM | 180 nM | 50 nM | 130 nM | 60 nM | 120 nM | 40 nM | – | – | 34.67% | Active | Active | 11.04% | 16.51% | 37.78% | Active
11 | COc1cc([C@@H]2c3cc4c(cc3[C@@H](NC(=O)c3ccc(NS(=O)(=O)c5cccc6nsnc56)cc3)[C@H]3COC(=O)[C@H]23)OCO4)cc(OC)c1OC | – | 2910 nM | 2230 nM | 2800 nM | 170 nM | 2110 nM | – | – | – | – | – | – | – | – | – | – | –
12 | COc1cc([C@@H]2c3cc4c(cc3[C@@H](NS(=O)(=O)c3ccc(Oc5ccccc5)cc3)[C@H]3COC(=O)[C@H]23)OCO4)cc(OC)c1OC | – | – | 2310 nM | 2910 nM | 2210 nM | 2400 nM | 2110 nM | 2310 nM | – | – | – | – | – | – | – | – | –
13 | COc1cccc2c1C(=O)c1c(O)c3c(c(O)c1C2=O)C[C@@](O)(C(=O)CO)C[C@@H]3O[C@H]1C[C@H](N)[C@H](O)[C@H](C)O1 [DOXORUBICIN] | 140 nM | 140 nM | – | 100 nM | 170 nM | 160 nM | – | 170 nM | – | – | – | – | – | – | – | – | –
14 | COc1cc([C@@H]2c3cc4c(cc3[C@@H](NS(=O)(=O)c3cccc5cccnc35)[C@H]3COC(=O)[C@H]23)OCO4)cc(OC)c1OC | 40 nM | 60 nM | 80 nM | 170 nM | 120 nM | 80 nM | 40 nM | 60 nM | – | – | 58.41% | Active | Active | 3.06% | 10.35% | 28.19% | Active
15 | COc1cc([C@@H]2c3cc4c(cc3[C@@H](NS(=O)(=O)c3ccc(S(=O)(=O)c5ccccc5)s3)[C@H]3COC(=O)[C@H]23)OCO4)cc(OC)c1OC | – | – | 2110 nM | 2610 nM | 140 nM | 2300 nM | – | 2110 nM | – | – | – | – | – | – | – | – | –
16 | COc1cc([C@@H]2c3cc4c(cc3[C@@H](NS(=O)(=O)c3cccc5ccccc35)[C@H]3COC(=O)[C@H]23)OCO4)cc(OC)c1OC | 2100 nM | 2400 nM | 2100 nM | 2000 nM | 90 nM | 1910 nM | 160 nM | 2300 nM | – | – | – | – | – | – | – | – | –
17 | COc1cc([C@@H]2c3cc4c(cc3[C@@H](NC(=O)c3ccc(NS(=O)(=O)c5cccc6cccnc56)cc3)[C@H]3COC(=O)[C@H]23)OCO4)cc(OC)c1OC | 2310 nM | 2610 nM | – | 140 nM | 2900 nM | 2420 nM | 2510 nM | – | – | – | – | – | – | – | – | – | –
18 | COc1cc([C@@H]2c3cc4c(cc3[C@@H](NC(=O)c3ccc(NS(=O)(=O)c5cccc6ccccc56)cc3)[C@H]3COC(=O)[C@H]23)OCO4)cc(OC)c1OC | 2120 nM | 2220 nM | 2810 nM | – | 2320 nM | 2000 nM | 2600 nM | 2000 nM | – | – | – | – | – | – | – | – | –
